The subject of experiment [1] is KM12. As to the kind of experiment: Cytotoxicity against human KM12 cells after 2 days by XTT assay. It counts as functional, cell-based. As to conditions: KM12, 48 h. The essentials: (§1)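 Test samples were supplied as DMSO solutions and applied to human colon tumour KM12 and COLO205 cells in a two-day in vitro XTT-based antiproliferative assay. Activity was expressed as IC50 (μM).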
(Formazan colour is commonly taken as a measure of viable cells.)

Experiment [2] deals with COLO 205. As to the kind of experiment: Cytotoxicity against human COLO205 cells after 2 days by XTT assay. It counts as functional, cell-based. As to conditions: COLO 205, 48 h. The gist of the method:
as §1

The subject of experiment [3] is KM12. As to the kind of experiment: Growth inhibition of human KM12 cells after 2 days by XTT assay. It counts as functional, cell-based. As to conditions: KM12, 48 h. The gist of the method: as §1
Experiment [4] deals with COLO 205. As to the kind of experiment: Growth inhibition of human COLO205 cells after 2 days by XTT assay. As to conditions: COLO 205, 48 h. It counts as functional, cell-based. The gist of the method:
as §1

Experiment [5] deals with Endothelial PAS domain-containing protein 1 (Homo sapiens) (UniProt Q99814). As to the kind of experiment: Inhibition of HIF-2alpha expressed in 786O cells assessed as inhibition of VEGF expression by luciferase reporter gene assay. Type of experiment: cell-based. (In general: In a reporter assay the amount or activity of a reporter protein is the signal.)
Sequence of Endothelial PAS domain-containing protein 1 (Homo sapiens) (Q99814 whole entry, the tested form may be a part): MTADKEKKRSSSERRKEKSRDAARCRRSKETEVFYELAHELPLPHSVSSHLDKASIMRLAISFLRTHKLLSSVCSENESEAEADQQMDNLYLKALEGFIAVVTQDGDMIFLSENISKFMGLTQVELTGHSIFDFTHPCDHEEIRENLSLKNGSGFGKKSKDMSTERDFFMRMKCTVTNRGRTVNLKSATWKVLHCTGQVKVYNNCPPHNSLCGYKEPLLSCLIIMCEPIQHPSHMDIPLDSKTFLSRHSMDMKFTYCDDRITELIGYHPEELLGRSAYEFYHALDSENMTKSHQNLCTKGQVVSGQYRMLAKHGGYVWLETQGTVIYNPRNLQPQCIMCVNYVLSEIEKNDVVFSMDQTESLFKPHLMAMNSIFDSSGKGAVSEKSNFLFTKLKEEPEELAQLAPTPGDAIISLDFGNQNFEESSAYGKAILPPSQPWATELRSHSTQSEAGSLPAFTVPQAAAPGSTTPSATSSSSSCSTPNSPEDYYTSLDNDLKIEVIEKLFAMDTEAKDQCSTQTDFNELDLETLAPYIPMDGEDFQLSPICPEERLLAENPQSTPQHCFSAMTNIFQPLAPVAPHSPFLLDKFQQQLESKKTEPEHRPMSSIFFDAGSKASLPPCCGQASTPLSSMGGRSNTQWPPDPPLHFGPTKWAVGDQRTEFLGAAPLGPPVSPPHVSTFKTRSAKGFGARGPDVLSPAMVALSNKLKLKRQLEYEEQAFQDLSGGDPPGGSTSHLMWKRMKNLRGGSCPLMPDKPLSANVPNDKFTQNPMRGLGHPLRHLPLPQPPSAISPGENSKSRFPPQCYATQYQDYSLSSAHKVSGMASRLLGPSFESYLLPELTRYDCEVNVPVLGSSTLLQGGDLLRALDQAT

Activity calls are given as the source filed them. No cut-off for these calls is given here.

`C=C1[C@@H](OC(C)=O)C[C@H]2[C@@](C)(CC[C@H]3C(C)(C)CCC[C@]23C)[C@@H]1C[C@H](O)[C@H](CCOC(C)=O)C(C)=O` [FLABELLIFERIN A]: the IC50 with KM12 [1] is 15 µM; in the experiment with COLO 205 [2], 20 µM; with KM12 [3], 15 µM; with COLO 205 [4], 20 µM. Besides, the inhibition result in experiment [5] was “inactive”.

For `CC(=O)O[C@H]1C[C@H]2[C@@](C)(CC[C@H]3C(C)(C)CCC[C@]23C)[C@@H]2C[C@H](O)C(C(C)=O)=C[C@@]12C` [FLABELLIFERIN B], the IC50 came out at 18 µM in the experiment with KM12 [1], 20 µM in the experiment on COLO 205 [2], 18 µM with KM12 [3] and 20 µM with COLO 205 [4]. Besides, in experiment [5], the inhibition result is “inactive”.

A word on the IC50: it is the midpoint of a concentration-inhibition curve.

Source of the values: ChEMBL document CHEMBL2086315, “Flabelliferins A and B, sesterterpenoids from the South Pacific sponge Carteriospongia flabellifera” (J Nat Prod, 2012).
